Data set [1] deals with Endoplasmin (Canis lupus familiaris, UniProt P41148). The experiment in a line: Displacement of Cy3B-GM from recombinant Grp94 (unknown origin) after 24 hrs by fluorescence polarization assay. On the technique in general: Fluorescence polarisation rises when a labelled molecule tumbles more slowly, as on binding a larger partner.
Data set [2] concerns the target Heat shock protein HSP 90-alpha (Homo sapiens, UniProt P07900). The experiment in a line: Displacement of Cy3B-GM from recombinant Hsp90alpha (unknown origin) after 24 hrs by fluorescence polarization assay.
In data set [3] the target is T1, Heat shock protein 75 kDa, mitochondrial (Homo sapiens, UniProt Q12931).
T1 sequence (Q12931 whole entry): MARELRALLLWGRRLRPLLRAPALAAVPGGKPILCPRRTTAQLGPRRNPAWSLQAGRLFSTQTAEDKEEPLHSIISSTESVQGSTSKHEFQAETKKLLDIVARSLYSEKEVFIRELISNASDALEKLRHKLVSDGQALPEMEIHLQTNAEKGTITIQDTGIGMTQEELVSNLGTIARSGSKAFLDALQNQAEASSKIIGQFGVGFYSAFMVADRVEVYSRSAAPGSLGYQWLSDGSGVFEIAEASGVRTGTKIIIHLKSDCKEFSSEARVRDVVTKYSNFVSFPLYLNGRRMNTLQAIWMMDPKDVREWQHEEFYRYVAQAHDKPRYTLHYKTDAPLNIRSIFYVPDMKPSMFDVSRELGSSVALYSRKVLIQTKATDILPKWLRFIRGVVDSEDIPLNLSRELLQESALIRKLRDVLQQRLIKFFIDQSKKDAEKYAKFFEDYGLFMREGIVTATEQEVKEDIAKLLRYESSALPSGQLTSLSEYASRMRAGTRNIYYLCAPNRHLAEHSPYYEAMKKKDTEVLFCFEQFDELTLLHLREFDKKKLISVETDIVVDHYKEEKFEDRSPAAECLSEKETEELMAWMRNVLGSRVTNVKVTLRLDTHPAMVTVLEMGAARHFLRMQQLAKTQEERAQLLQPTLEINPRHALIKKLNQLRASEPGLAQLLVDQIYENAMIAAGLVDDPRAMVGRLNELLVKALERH
Kind of data set: Displacement of PU-FITC3 from recombinant TRAP-1 (unknown origin) after 24 hrs by fluorescence polarization assay.

The species named for data set [4] is Homo sapiens. The experiment in a line: Selectivity ratio of IC50 for recombinant Grp94 (unknown origin) to IC50 for recombinant Hsp90alpha (unknown origin).
Data set [5] has as its target Heat shock protein HSP 90-beta (Homo sapiens, UniProt P08238).
Data set [6] in a line: Cytotoxicity against human SKBR3 cells assessed as cell viability at 100 uM after 72 hrs by CellTiter-Glo assay. The data set is classed as cell-based. The following applies: sk-br-3, 72 h. A digest of the protocol:
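SKBr3 cells were grown in McCoy's 5A with 10% FBS and Pen/Strep at 37 °C. They were exposed 72 h to vehicle or compound in quadruplicate wells. Viability was read by CellTiter-Glo luminescence (ATP content), with mean ± error, n = 4.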

The target of data set [7] is Heat shock protein HSP90 (Homo sapiens) (UniProt P07900+P08238). The experiment in a line: Inhibition of HSP90 in human SKBR3 cells assessed as induction of HSP70 activity at 100 uM after 24 hrs by Western blot analysis. Format: cell-based. To be noted: SK-BR-3. A digest of the protocol: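 SKBr3 cells (McCoy's 5A, 10% FBS, 1% Pen/Strep, 37 °C, CO2) treated 24 h with DMSO vehicle or compound. Cells lysed in RIPA with protease inhibitors; protein measured by BCA. Lysate (5−50 μg) run on SDS−PAGE, blotted to nitrocellulose, probed for Hsp70 (1:2500) and β-actin. HRP secondary, ECL detection, densitometry; triplicate experiments.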
On the technique in general: Immunoblotting shows a protein as a band on a membrane.

For data set [8], the target named is MAP kinase-interacting serine/threonine-protein kinase 2 (Homo sapiens) (UniProt Q9HBH9). Kind of data set: Inhibition of human MKNK2 at 10 uM after 1 hr by qPCR analysis relative to control. A digest of the protocol:
(§1)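 Compound tested at 10 μM in a scanEDGE 97 active-site competition binding panel. Incubation was 1 h at room temperature, then washing and elution with non-biotinylated ligand. Bead-bound kinase was quantified by qPCR; values are % inhibition.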
A general note: Quantitative PCR measures a nucleic acid by following its amplification.

For data set [9], the target named is Rho-associated protein kinase 2 (Homo sapiens) (UniProt O75116). Kind of data set: Inhibition of human ROCK2 at 10 uM after 1 hr by qPCR analysis relative to control. A digest of the protocol: as §1

Structures are written as SMILES. Activity calls are given as the source filed them. The rule behind the calls is not given here.

Chain of Endoplasmin (P41148 whole entry): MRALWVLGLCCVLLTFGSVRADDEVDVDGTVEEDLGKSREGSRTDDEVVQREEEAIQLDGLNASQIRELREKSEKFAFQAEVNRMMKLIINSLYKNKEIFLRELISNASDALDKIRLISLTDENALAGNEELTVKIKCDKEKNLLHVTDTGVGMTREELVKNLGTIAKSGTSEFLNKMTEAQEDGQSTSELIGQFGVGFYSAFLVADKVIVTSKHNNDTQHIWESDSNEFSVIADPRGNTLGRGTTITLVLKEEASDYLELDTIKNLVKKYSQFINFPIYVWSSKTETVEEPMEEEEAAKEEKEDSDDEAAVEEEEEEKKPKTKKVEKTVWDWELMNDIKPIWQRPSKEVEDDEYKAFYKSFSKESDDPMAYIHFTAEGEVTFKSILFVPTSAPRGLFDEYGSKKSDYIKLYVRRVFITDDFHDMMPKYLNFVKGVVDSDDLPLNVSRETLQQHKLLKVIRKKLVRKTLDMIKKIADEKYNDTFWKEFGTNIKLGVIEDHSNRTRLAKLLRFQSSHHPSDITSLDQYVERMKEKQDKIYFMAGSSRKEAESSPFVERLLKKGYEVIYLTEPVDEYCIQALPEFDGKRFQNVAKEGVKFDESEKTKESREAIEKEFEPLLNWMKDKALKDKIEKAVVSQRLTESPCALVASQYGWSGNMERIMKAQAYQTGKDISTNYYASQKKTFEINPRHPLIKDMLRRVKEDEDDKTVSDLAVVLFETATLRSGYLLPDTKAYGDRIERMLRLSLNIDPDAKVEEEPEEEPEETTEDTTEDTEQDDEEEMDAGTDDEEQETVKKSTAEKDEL
Chain of Heat shock protein HSP 90-beta (P08238 whole entry): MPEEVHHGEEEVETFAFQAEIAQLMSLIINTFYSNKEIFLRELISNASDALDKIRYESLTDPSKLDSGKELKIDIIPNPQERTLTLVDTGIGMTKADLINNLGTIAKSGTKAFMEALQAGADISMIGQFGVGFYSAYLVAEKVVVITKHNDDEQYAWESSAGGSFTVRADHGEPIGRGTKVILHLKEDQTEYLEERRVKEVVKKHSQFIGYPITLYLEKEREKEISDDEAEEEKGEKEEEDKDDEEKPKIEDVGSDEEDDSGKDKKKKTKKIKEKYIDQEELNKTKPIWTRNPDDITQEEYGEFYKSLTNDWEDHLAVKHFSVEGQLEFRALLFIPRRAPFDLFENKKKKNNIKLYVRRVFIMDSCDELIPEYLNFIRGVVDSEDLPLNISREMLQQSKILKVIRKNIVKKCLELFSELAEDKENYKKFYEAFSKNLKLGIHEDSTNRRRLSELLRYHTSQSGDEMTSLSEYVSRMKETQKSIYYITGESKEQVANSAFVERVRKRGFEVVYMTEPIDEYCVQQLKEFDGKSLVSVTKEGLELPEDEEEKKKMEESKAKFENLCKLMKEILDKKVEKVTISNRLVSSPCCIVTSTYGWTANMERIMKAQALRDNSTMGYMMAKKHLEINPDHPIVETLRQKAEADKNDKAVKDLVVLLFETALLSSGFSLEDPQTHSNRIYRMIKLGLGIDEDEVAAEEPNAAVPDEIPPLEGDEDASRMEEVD
Chain of MAP kinase-interacting serine/threonine-protein kinase 2 (Homo sapiens) (Q9HBH9 whole entry, looked up): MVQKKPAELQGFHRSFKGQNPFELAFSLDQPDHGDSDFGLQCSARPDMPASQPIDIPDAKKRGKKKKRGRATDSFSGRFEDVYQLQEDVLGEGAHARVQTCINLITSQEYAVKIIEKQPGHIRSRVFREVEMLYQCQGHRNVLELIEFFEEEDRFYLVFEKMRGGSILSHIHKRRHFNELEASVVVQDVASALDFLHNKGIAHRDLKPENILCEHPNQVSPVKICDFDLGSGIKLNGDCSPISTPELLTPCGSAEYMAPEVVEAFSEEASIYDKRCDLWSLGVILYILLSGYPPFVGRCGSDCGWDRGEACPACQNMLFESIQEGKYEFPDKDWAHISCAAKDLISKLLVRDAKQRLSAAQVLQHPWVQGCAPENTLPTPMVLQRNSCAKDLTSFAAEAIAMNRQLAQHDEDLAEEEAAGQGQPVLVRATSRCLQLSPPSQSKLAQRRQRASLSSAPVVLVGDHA
Chain of Rho-associated protein kinase 2 (Homo sapiens) (O75116 whole entry, looked up): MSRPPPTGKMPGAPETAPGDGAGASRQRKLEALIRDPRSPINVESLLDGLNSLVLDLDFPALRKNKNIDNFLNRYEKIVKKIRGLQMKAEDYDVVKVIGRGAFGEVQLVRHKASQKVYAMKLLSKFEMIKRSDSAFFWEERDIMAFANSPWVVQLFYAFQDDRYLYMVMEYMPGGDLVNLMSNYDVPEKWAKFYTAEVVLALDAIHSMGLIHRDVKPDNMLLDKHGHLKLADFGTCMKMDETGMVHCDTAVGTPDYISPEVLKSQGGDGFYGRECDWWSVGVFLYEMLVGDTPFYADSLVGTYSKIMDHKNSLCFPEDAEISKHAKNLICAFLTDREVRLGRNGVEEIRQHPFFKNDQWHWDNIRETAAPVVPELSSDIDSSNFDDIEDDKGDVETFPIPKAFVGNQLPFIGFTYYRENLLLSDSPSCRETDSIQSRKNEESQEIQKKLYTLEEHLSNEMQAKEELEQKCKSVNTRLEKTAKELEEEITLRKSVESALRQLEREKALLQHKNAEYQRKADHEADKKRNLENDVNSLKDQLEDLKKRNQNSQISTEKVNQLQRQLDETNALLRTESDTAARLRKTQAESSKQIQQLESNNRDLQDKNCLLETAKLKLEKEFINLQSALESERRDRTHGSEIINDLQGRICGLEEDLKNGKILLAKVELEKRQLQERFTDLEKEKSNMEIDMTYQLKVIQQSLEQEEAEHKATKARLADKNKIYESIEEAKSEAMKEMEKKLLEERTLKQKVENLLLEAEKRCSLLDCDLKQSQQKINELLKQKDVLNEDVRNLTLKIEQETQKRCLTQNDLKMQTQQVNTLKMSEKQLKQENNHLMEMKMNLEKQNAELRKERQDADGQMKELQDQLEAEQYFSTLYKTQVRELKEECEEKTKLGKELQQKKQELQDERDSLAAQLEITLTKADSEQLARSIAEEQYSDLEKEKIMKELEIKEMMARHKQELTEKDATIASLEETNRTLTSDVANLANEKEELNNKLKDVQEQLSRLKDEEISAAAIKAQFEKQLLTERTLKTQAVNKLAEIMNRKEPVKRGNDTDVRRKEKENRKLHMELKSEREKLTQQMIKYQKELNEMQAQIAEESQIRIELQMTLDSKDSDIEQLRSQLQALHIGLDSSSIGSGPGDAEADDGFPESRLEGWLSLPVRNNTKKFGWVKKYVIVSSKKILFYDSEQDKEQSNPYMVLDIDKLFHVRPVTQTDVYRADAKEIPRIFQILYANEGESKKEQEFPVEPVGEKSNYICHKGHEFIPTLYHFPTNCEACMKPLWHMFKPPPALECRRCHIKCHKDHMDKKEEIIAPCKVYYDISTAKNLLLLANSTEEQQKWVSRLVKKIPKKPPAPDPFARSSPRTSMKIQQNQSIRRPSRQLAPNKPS

As a reminder, the IC50 is the midpoint of a concentration-inhibition curve. Turning to `Nc1ncnc2c1nc(Sc1cc(Cl)cc(Cl)c1)n2CCCC(F)(F)F`, the concentration for half-maximal inhibition (IC50) in data set [1] was 502 nM.

Take `C#CCCCn1c(Oc2ccc(Cl)cc2Cl)nc2c(N)ncnc21`: the half-inhibitory concentration (IC50) is greater than 100 µM in [2] and 500 nM in data set [1].

Take `C#CCCCn1c(Sc2ccc(Cl)cc2)nc2c(N)ncnc21`: the 50% inhibitory concentration (IC50) in data set [1] was found to be 1500 nM.

For `C#CCCCn1c(S(=O)(=O)c2ccc(Cl)cc2Cl)nc2c(N)ncnc21`, in [1], the half-inhibitory concentration (IC50) was 4700 nM.

Consider `C#CCCCn1c(Sc2ccccc2CO)nc2c(N)ncnc21`, for which the 50% inhibitory concentration (IC50) in data set [1] was 29400 nM.

In the case of `CCCC(C)n1c(Sc2cc(Cl)cc(Cl)c2)nc2c(N)ncnc21` (stereo not drawn), the figures for the 50% inhibitory concentration (IC50) in data set [2] and in data set [1] were greater than 50 µM and 14300 nM, respectively.

Take `C#CCCCn1c([S+]([O-])c2ccc(Cl)cc2Cl)nc2c(N)ncnc21` (stereo not drawn): the figures for the concentration for half-maximal inhibition (IC50) in data set [2] and in [1] were 24.9 µM and 5400 nM, respectively.

Regarding `C#CCCCn1c(Sc2cc(Cl)nc(Cl)c2)nc2c(N)ncnc21`, the results for the concentration for half-maximal inhibition (IC50) in data set [3], in data set [2] and in [1] were 9.6 µM, 8.3 µM and 1900 nM, respectively.

Take `CC(C)NCCCn1c(Sc2ccc(Cl)cc2Cl)nc2c(N)nccc21`: the IC50 in data set [3] is 14.1 µM; in data set [2] it was greater than 50 µM; in [1], 3440 nM.

As for `Nc1ncnc2c1nc(Sc1cc(Cl)cc(Cl)c1)n2CCc1ccccc1`, the IC50 in [2] is greater than 50 µM; in data set [1], greater than 2500 nM.

On to `CC(C)NCCCn1c(Sc2cc3c(cc2I)OCO3)nc2c(N)nccc21`, for which the Ratio IC50 in data set [4] was determined as 4. The results for the IC50 in [2] and in [1] were 0.028 µM and 101 nM, respectively.

`C#CCC(CC)n1c(Sc2ccc(Cl)cc2Cl)nc2c(N)ncnc21` (stereo not drawn): the IC50 was greater than 50 µM in data set [3], greater than 50 µM in data set [2] and 920 nM in data set [1].

With `C#CCCCCn1c(Sc2cc(Cl)cc(Cl)c2)nc2c(N)ncnc21`, the IC50 in [2] is greater than 50 µM; in data set [1], 665 nM.

`C#CCCCn1c(Sc2ccccc2Cl)nc2c(N)ncnc21`: the IC50 in data set [1] came out at 350 nM.

Consider `C#CCCCn1c(Sc2cc(Cl)cc(Br)c2)nc2c(N)ncnc21`, for which the values for the IC50 in data set [2], in data set [5] and in data set [1] were greater than 100 µM, greater than 100 µM and 240 nM, respectively.

Turning to `C#CCCCn1c(Sc2cc(C(F)(F)F)ccc2Cl)nc2c(N)ncnc21`, the 50% inhibitory concentration (IC50) in [2] is greater than 100 µM; in data set [5] it was greater than 100 µM; in [1], 500 nM.

Consider `C#CCCCn1c(Sc2ccc(OC)cc2)nc2c(N)ncnc21`, for which the 50% inhibitory concentration (IC50) in [1] turned out to be 1130 nM.

Take `CCCC(C)n1c(Sc2ccc(Cl)cc2Cl)nc2c(N)ncnc21` (stereo not drawn): the IC50 in [3] was greater than 50 µM; in data set [2], greater than 100 µM; in data set [1], 2480 nM.

For `Nc1ncnc2c1nc(Sc1cc(Cl)cc(Cl)c1)n2CCCCCC(F)(F)F`, the IC50 in data set [2] is greater than 50 µM; in [1], 1650 nM.

Turning to `C#CCCCn1c(Sc2ccc(OC)cc2OC)nc2c(N)ncnc21`, the IC50 in data set [2] was greater than 50 µM; in data set [5], greater than 50 µM; in data set [1], 34500 nM.

Turning to `C#CCCCn1c(Sc2cc(C)cc(C)c2)nc2c(N)ncnc21`, the IC50 in [1] was 11500 nM.

As for `C#CCCCn1c(Sc2ccc(Br)cc2Cl)nc2c(N)ncnc21`, the values for the IC50 in data set [2] and in data set [1] were greater than 50 µM and 390 nM, respectively.

As for `C#CCCCn1c(Sc2cc(Br)cc(Br)c2)nc2c(N)ncnc21`, the half-maximal inhibitory concentration (IC50) in data set [2] is greater than 50 µM; in [1], 290 nM.

In the case of `C#CCCCn1c(Sc2cc(Cl)ccc2Cl)nc2c(N)ncnc21`, in data set [1], the IC50 came out at 530 nM.

On to `C#CCC(C)n1c(Sc2ccc(Cl)cc2Cl)nc2c(N)ncnc21` (stereo not drawn), for which the values for the IC50 in data set [2] and in data set [1] were greater than 50 µM and 5000 nM, respectively.

`C#CCCCn1c(Sc2ccccc2OC)nc2c(N)ncnc21`: the concentration for half-maximal inhibition (IC50) in data set [2] is greater than 100 µM; in data set [5], greater than 100 µM; in [1], 6200 nM.

With `Cc1ccc(Sc2nc3c(N)ncn(CCCNC(C)C)c-3n2)c(C)c1`, the IC50 in data set [1] is greater than 25000 nM.

Regarding `C#CCCCn1c(Sc2c(C)cc(C)cc2C)nc2c(N)ncnc21`, the IC50 in data set [2] was greater than 500 µM; in [5], greater than 500 µM; in data set [1], 2100 nM.

As for `C#CCCn1c(Sc2cc(Cl)cc(Cl)c2)nc2c(N)ncnc21`, the IC50 in data set [2] was greater than 50 µM; in data set [1], 287 nM.

For `Nc1ncnc2c1nc(Sc1cc(Cl)cc(Cl)c1)n2Cc1ccccc1`, the IC50 in [2] was greater than 50 µM; in data set [1], greater than 5000 nM.

Take `C#CCCn1c(Sc2ccc(Cl)cc2Cl)nc2c(N)ncnc21`: the IC50 in [3] is 7.23 µM; in [2], greater than 50 µM; in data set [1] it was 390 nM.

Take `CCCCn1c(Sc2cc(Cl)cc(Cl)c2)nc2c(N)ncnc21`: in [2], the IC50 was greater than 50 µM.

For `Nc1ncnc2c1nc(Sc1cc(Cl)cc(Cl)c1)n2CCCCC(F)(F)F`, the IC50 in data set [1] is 2740 nM.

As usually defined, the inhibition is the change of the read-out against control, counted positive when it falls. In the case of `COC(=O)c1c(O)cc(O)c(Cl)c1CCc1nccn1Cc1ccccc1`, the Activity entry in [6] is recorded as “Toxic”. Further, in data set [7], the inhibition entry is “Active”.

Regarding `CC(C)NCCCn1c(Sc2cc3c(cc2N(C)C)OCO3)nc2c(N)ncnc21`, the results for the IC50 in data set [2] and in data set [1] were 0.1 µM and 265 nM, respectively.

As for `Nc1ncnc2c1nc(Sc1cc(Cl)cc(Cl)c1)n2CCC(F)(F)F`, the IC50 in [1] turned out to be 560 nM.

Turning to `C#CCCCn1c(Sc2ccc(Cl)cc2Cl)nc2c(N)ncnc21`, the inhibition stood at 34% in data set [8] and 32% in data set [9]. Further, the 50% inhibitory concentration (IC50) in [1] amounted to 120 nM.

For the compound `CC(C)NCCCn1c(Sc2cc(Cl)cc(Cl)c2)nc2c(N)nccc21`, the results for the 50% inhibitory concentration (IC50) in data set [3] and in data set [1] were 7.2 µM and 1080 nM, respectively.

With `C#CCCCn1c(Sc2cc(Cl)cc(Cl)c2)nc2c(N)ncnc21`, the IC50 in data set [3] was 83.6 µM; in data set [2], greater than 500 µM; in [5] it was greater than 500 µM; in [1], 260 nM.

On to `CC#CCn1c(Sc2cc(Cl)cc(Cl)c2)nc2c(N)ncnc21`, for which the IC50 in data set [1] came to 5100 nM.

Take `C#CCCCn1c(Sc2ccc(Cl)c(Cl)c2Cl)nc2c(N)ncnc21`: the half-maximal inhibitory concentration (IC50) in [3] came out at 3.6 µM; in [2], 16 µM; in data set [5], 39.5 µM; in data set [1], 430 nM.

As to `C#CCCCn1c(Cc2ccc(Cl)cc2Cl)nc2c(N)ncnc21`, the IC50 in data set [2] is greater than 100 µM; in [1], 700 nM.

Take `C#CCC(C)n1c(Sc2cc(Cl)cc(Cl)c2)nc2c(N)ncnc21` (stereo not drawn): the IC50 is greater than 50 µM in [2] and 5800 nM in [1].

`C#CCCCn1c(Sc2ccc(Cl)c(Cl)c2)nc2c(N)ncnc21`: the IC50 in data set [2] was 1.96 µM; in data set [1], 695 nM.

For `C#CCCCn1c(C(=O)c2ccc(Cl)cc2Cl)nc2c(N)ncnc21`, the half-maximal inhibitory concentration (IC50) was 4.98 µM in [3], greater than 100 µM in data set [2] and 340 nM in data set [1].

Turning to `C#CCCCn1c(Sc2ccccc2OC(F)(F)F)nc2c(N)ncnc21`, the 50% inhibitory concentration (IC50) in [1] was found to be 1400 nM.

Consider `C#CCC(CC)n1c(Sc2cc(Cl)cc(Cl)c2)nc2c(N)ncnc21` (stereo not drawn), for which the half-maximal inhibitory concentration (IC50) in data set [2] was greater than 100 µM; in data set [1], greater than 5000 nM.

As for `C#CCCCn1c(Sc2cc(Cl)c(Cl)cc2Cl)nc2c(N)ncnc21`, the IC50 in [1] turned out to be 170 nM.

The values above are taken from ChEMBL document CHEMBL3425404, “Structure-activity relationship in a purine-scaffold compound series with selectivity for the endoplasmic reticulum Hsp90 paralog Grp94” (J Med Chem, 2015).
